Measurements pooled from the literature.
Lines come from different studies, so protocols differ.
Oprm1: Mu-type opioid receptor (Oprm1, Rattus norvegicus, UniProt P33535)

Compound | target | test | conditions | endpoint | value
O=C(c1cc(O)c(O)c([N+](=O)[O-])c1)c1ccccc1F | Transthyretin (TTR, Homo sapiens, UniProt P02766) | binding, SPR |  | koff | 0.132 s⁻¹
Cn1cc(-c2cccc(N3CCc4c(sc5c4CC(C)(C)C5)C3=O)c2CO)cc(Nc2ccncn2)c1=O | Phosphatidylinositol 4-kinase alpha (PI4KA, Homo sapiens, UniProt P42356) | enzyme activity, inhibitor | 1 µM | inhibition | -5%
CCN(CC)CCCC[C@H](NC(=O)[C@H](CC(C)C)NC(=O)[C@H](C)NC(=O)[C@H](Cc1ccccc1)NC(=O)c1ccc(C(C)(C)C)cc1)C(=O)N[C@@H](CO)C(=O)OC | 5-hydroxytryptamine receptor 5A (HTR5A, Homo sapiens, UniProt P47898) | ligand displacement, radioligand | 10 µM | remaining binding | 93.1%
C[C@@H](O)[C@@H]1CN([C@H](Cc2ccc3ccccc3c2)CN2CCC[C@H]2CN2CCNC[C@@H]2Cc2ccc3ccccc3c2)CCN1CCc1ccc(Cl)c(Cl)c1 | Oprm1 | ligand displacement, radioligand | 0.5 µM, 1 h, pH 7.5, cell membranes | remaining binding | 109%
Nc1ncc(-c2nc(N3CCOCC3)nc(N3CCOCC3)n2)c(C(F)F)n1 | Mast/stem cell growth factor receptor Kit (KIT, Homo sapiens, UniProt P10721, A829P) | binding, competition with immobilised ligand | 10 µM | remaining binding | 80%
COc1ncccc1-c1cnn2ccc(N3CCN(C(=O)OC(C)C)CC3)nc12 | Mitogen-activated protein kinase kinase kinase 19 (MAP3K19, Homo sapiens, UniProt Q56UN5) | binding, competition with immobilised ligand | 1 µM | remaining binding | 100%
Cc1nn(C)cc1-c1nc2c(N3CCN(Cc4ccc(Cl)cc4)CC3)c(Cl)cnc2[nH]1 | Atypical kinase COQ8A, mitochondrial (COQ8A, Homo sapiens, UniProt Q8NI60) | binding, competition with immobilised ligand | 1 µM | remaining binding | 80%
C#Cc1n[nH]c2c(-c3cn(C(C)c4ccccn4)c(=O)[nH]c3=O)cc(F)cc12 (centres unmarked) | Myosin light chain kinase, smooth muscle (MYLK, Homo sapiens, UniProt Q15746) | enzyme activity, inhibitor | 1 µM | inhibition | 4%
CC[C@@H](C)[C@@H]1CN([C@@H](CC2CCCCC2)CN2CCC[C@H]2CN2CCNC[C@@H]2CO)CCN1CCc1ccc(Cl)c(Cl)c1 | Oprm1 | ligand displacement, radioligand | 0.5 µM, 1 h, pH 7.5, cell membranes | remaining binding | 97.8%
Cn1cc(-c2cc(F)cc(N3CCn4c(cc5c4CCCC5)C3=O)c2CO)cc(Nc2ccc(N3CCN(C4COC4)CC3)cn2)c1=O | Phosphatidylinositol 4,5-bisphosphate 3-kinase catalytic subunit delta isoform (PIK3CD, Homo sapiens, UniProt O00329) | enzyme activity, inhibitor | 0.1 µM | inhibition | -1%
CCCC[C@H]1CNCCN1C[C@@H]1CCCN1C[C@@H](Cc1ccc2ccccc2c1)N1CCN(CCC23CC4CC(CC(C4)C2)C3)[C@H]([C@@H](C)O)C1 | Oprm1 | ligand displacement, radioligand | 0.5 µM, 1 h, pH 7.5, cell membranes | remaining binding | 102%
CC(C)(C)c1nc2c(s1)c1nc(N)ncc1c1ccc(NS(=O)(=O)c3c(F)cccc3F)c(F)c12 | Tau-tubulin kinase 1 (TTBK1, Homo sapiens, UniProt Q5TCY1) | enzyme activity, inhibitor, radiometric | 1 µM | remaining activity | 79%
COc1cc(Cl)c(C(=O)N[C@@H](CN[C@H]2CC[C@@H](N)CC2)Cc2ccc(C#N)cc2)cc1-c1ccc(CN[C@H](C)c2ccc(C)cc2)o1 | Serine/threonine-protein kinase Nek11 (NEK11, Homo sapiens, UniProt Q8NG66) | enzyme activity, inhibitor | 1 µM | remaining activity | 107%
CC[C@@H](C)[C@@H]1CN([C@H](Cc2ccc3ccccc3c2)CN2CCC[C@H]2CN2CCNC[C@@H]2CO)CCN1CCc1ccc(Cl)c(Cl)c1 | Oprm1 | ligand displacement, radioligand | 0.5 µM, 1 h, pH 7.5, cell membranes | remaining binding | 98.4%
